In ChEMBL document CHEMBL3853295, “Design and synthesis of novel pyrazolo[1,5-a]pyrimidine derivatives bearing nitrogen mustard moiety and evaluation of their antitumor activity in vitro and in vivo” (Eur J Med Chem, 2016):
Activity calls are given as the source filed them. The rule behind the calls is not given here.

Assays:
[1] = Cytotoxicity against human MCF7 cells after 72 hrs by MTT assay; type: functional, cell-based; settings: MCF7, 72 h
Method in brief: (§1)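 Cells cultured in DMEM or RPMI 1640 with 10% FBS. Seeded at about 2 × 10^3 per well and grown 24 h at 37 °C, 5% CO2. Compounds added at final 0.1–1000 uM for 72 h, 5 wells per concentration. MTT added for 4 h at 37 °C, then lysis overnight. Absorbance read at 570 nm against a 650 nm reference; IC50 calculated.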

[2] = Cytotoxicity against human HepG2 cells after 72 hrs by MTT assay; type: functional, cell-based; settings: HepG2, 72 h; method in brief: as §1
[3] = Cytotoxicity against human A549 cells after 72 hrs by MTT assay; type: functional, cell-based; settings: A549, 72 h; method in brief: as §1
[4] = Cytotoxicity against human GES-1 cells assessed as reduction in cell viability after 72 hrs by MTT assay; type: toxicity, cell-based, GES1; method in brief: as §1
[5] = Cytotoxicity against human SH-SY5Y cells after 72 hrs by MTT assay; type: functional, cell-based; method in brief: as §1
[6] = Cytotoxicity against human DU145 cells after 72 hrs by MTT assay; type: functional, cell-based; settings: DU-145, 72 h; method in brief: as §1
HepG2 [7] = assay: Induction of apoptosis in human HepG2 cells assessed as viable cells at 6 uM after 24 hrs by Annexin V-FITC/propidium iodide staining based flow cytometric analysis analysis (reference value: 90.7 %); type: functional; settings: HepG2, 24 h, read-out: Activity
HepG2 [8] = assay: Induction of apoptosis in human HepG2 cells assessed as late apoptotic cells at 2 uM after 24 hrs by Annexin V-FITC/propidium iodide staining based flow cytometric analysis analysis (reference value: 5.93 %); type: functional
Mus musculus [9] = assay: Toxicity in nude mouse xenografted with human HepG2 cells assessed as body weight change at 20 mg/kg, ip administered every day for 15 times measured from day 12 to 26; type: organism-based; settings: in vivo
Method in brief: (§2)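 Same subcutaneous HepG-2 xenograft in female nude mice (5 × 10^6 cells, left flank). n = 5 per group, daily i.p. dosing for 15 times, saline control. Body weight of each mouse recorded every other day during therapy and followed after treatment stopped. Treated versus untreated compared by p value over days 12–26.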

HepG2 [10] = assay: Induction of apoptosis in human HepG2 cells assessed as viable cells at 4 uM after 24 hrs by Annexin V-FITC/propidium iodide staining based flow cytometric analysis analysis (reference value: 90.7 %); type: functional; settings: HepG2, 24 h, read-out: Activity
HepG2 [11] = assay: Induction of apoptosis in human HepG2 cells assessed as viable cells at 2 uM after 24 hrs by Annexin V-FITC/propidium iodide staining based flow cytometric analysis analysis (reference value: 90.7 %); type: functional; settings: HepG2, 24 h, read-out: Activity
[12] = Antitumor activity against human HepG2 cells xenografted in nude mouse assessed as tumor growth inhibition at 10 mg/kg, ip administered every day for 15 times measured from day 12 to 26; type: functional; parameters: scale not given: the % may be the effect or the level left
Method in brief: (§3)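 Female nude mice given 5 × 10^6 HepG-2 cells subcutaneously in the left flank. Randomized, n = 5 per group. Daily i.p. injection for 15 times, with saline as vehicle control. Tumor length and width recorded every other day; volume taken as 1/2·length·width² once tumors reached 130–160 mm3. Result is tumor growth inhibition versus the saline group.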

HepG2 [13] = assay: Induction of apoptosis in human HepG2 cells assessed as late apoptotic cells at 6 uM after 24 hrs by Annexin V-FITC/propidium iodide staining based flow cytometric analysis analysis (reference value: 5.93 %); type: functional
HepG2 [14] = assay: Induction of apoptosis in human HepG2 cells assessed as necrotic cells at 2 uM after 24 hrs by Annexin V-FITC/propidium iodide staining based flow cytometric analysis analysis (reference value: 1.74 %); type: functional
[15] = Cell cycle arrest in human HepG2 cells assessed as accumulation at G1 phase at 1 to 3 uM after 24 hrs by propidium iodide staining-based flow cytometric analysis; type: functional
Method in brief: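 HepG2 cells exposed 24 h, then trypsinized, washed in ice-cold PBS and fixed in ice-cold 70% ethanol for at least 24 h. Resuspended in 0.4 mL PBS with RNase A (1 mg/ml stock) and PI (500 ug/ml stock) for 30 min at 4 °C in the dark. Cycle distribution (G1, S, G2/M percentages) read by flow cytometry.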

HepG2 [16] = assay: Induction of apoptosis in human HepG2 cells assessed as early apoptotic cells at 6 uM after 24 hrs by Annexin V-FITC/propidium iodide staining based flow cytometric analysis analysis (reference value: 1.60 %); type: functional
HepG2 [17] = assay: Induction of apoptosis in human HepG2 cells assessed as necrotic cells at 4 uM after 24 hrs by Annexin V-FITC/propidium iodide staining based flow cytometric analysis analysis (reference value: 1.74 %); type: functional
HepG2 [18] = assay: Induction of apoptosis in human HepG2 cells assessed as early apoptotic cells at 2 uM after 24 hrs by Annexin V-FITC/propidium iodide staining based flow cytometric analysis analysis (reference value: 1.60 %); type: functional
HepG2 [19] = assay: Induction of apoptosis in human HepG2 cells assessed as late apoptotic cells at 4 uM after 24 hrs by Annexin V-FITC/propidium iodide staining based flow cytometric analysis analysis (reference value: 5.93 %); type: functional
Mus musculus [20] = assay: Toxicity in nude mouse xenografted with human HepG2 cells assessed as body weight change at 10 mg/kg, ip administered every day for 15 times measured from day 12 to 26; type: organism-based; settings: in vivo; method in brief: as §2
[21] = Antitumor activity against human HepG2 cells xenografted in nude mouse assessed as tumor growth inhibition at 20 mg/kg, ip administered every day for 15 times measured from day 12 to 26; type: functional; parameters: scale not given: the % may be the effect or the level left; method in brief: as §3
HepG2 [22] = assay: Induction of apoptosis in human HepG2 cells assessed as necrotic cells at 6 uM after 24 hrs by Annexin V-FITC/propidium iodide staining based flow cytometric analysis analysis (reference value: 1.74 %); type: functional
Mus musculus [23] = assay: Toxicity in nude mouse xenografted with human HepG2 cells assessed as body weight change at 10 and 20 mg/kg, ip administered every day for 15 days and measured treatment cessation; type: organism-based; settings: in vivo, 360 h; method in brief: as §2
HepG2 [24] = assay: Induction of apoptosis in human HepG2 cells assessed as early apoptotic cells at 4 uM after 24 hrs by Annexin V-FITC/propidium iodide staining based flow cytometric analysis analysis (reference value: 1.60 %); type: functional

SMILES | IC50 [1] [µM] | IC50 [2] [µM] | IC50 [3] [µM] | IC50 at 72 h [4] [µM] | IC50 [5] [µM] | IC50 [6] [µM] | further results
CN1CCN(Cc2cc(Nc3ccc(N(CCCl)CCCl)cc3)n3ncc(C#N)c3n2)CC1 | 12.2 | 2.92 | 8.9 | 8.29 | 7.42 | 23.6 | –
N#Cc1cnn2c(Nc3ccc(N(CCCl)CCCl)cc3)cc(CN3CCC(N4CCCCC4)CC3)nc12 | 8.31 | 0.21 | 6.13 | 9.54 | 6.02 | 6.82 | viability at 6 µM (HepG2 [7]): 57.3%; Activity (HepG2 [8]): 11.9%; Activity (Mus musculus [9]): 9.21%; viability at 4 µM (HepG2 [10]): 73.2%; viability at 2 µM (HepG2 [11]): 81.8%; Activity [12]: 43.88%; Activity (HepG2 [13]): 29.5%; Activity (HepG2 [14]): 3.39%; Activity [15]: Active; Activity (HepG2 [16]): 5.56%; Activity (HepG2 [17]): 5.08%; Activity (HepG2 [18]): 2.87%; Activity (HepG2 [19]): 18%; Activity (Mus musculus [20]): 7.15%; Activity [21]: 58.26%; Activity (HepG2 [22]): 7.69%; Activity (Mus musculus [23]): Non-Toxic; Activity (HepG2 [24]): 3.78%
CC1CCN(Cc2cc(Nc3ccc(N(CCCl)CCCl)cc3)n3ncc(C#N)c3n2)CC1 | 82.9 | 23.6 | 18.3 | 17.5 | 19.2 | 43.4 | –
CN(C)Cc1cc(Nc2ccc(N(CCCl)CCCl)cc2)n2ncc(C#N)c2n1 | 6.53 | 3.16 | 6.22 | 11 | 8.68 | 18.9 | –
O=P1(N(CCCl)CCCl)NCCCO1 (centres undefined) [CYCLOPHOSPHAMIDE ANHYDROUS] | – | – | – | – | – | – | Activity (Mus musculus [9]): 10.63%; Activity [12]: 42.11%; Activity (Mus musculus [20]): 7.04%; Activity [21]: 51.48%
N#Cc1cnn2c(Nc3ccc(N(CCCl)CCCl)cc3)cc(CN3CCCC3)nc12 | 12.4 | 5.54 | 9.84 | 13.7 | 9.17 | 27.2 | –
CNC(=O)c1cc(Oc2ccc(NC(=O)Nc3ccc(Cl)c(C(F)(F)F)c3)cc2)ccn1 [SORAFENIB] | – | – | 19.5 | 10.7 | 27.7 | – | Activity [12]: 47.9%; Activity [21]: 54.93%
CN(C)C1CCN(Cc2cc(Nc3ccc(N(CCCl)CCCl)cc3)n3ncc(C#N)c3n2)CC1 | 12.4 | 4.01 | 5.12 | 11.1 | 7.86 | 7.67 | –
N#Cc1cnn2c(Nc3cccc(Cl)c3)cc(CN(CCCl)CCCl)nc12 | 23 | 56.6 | > 100 | – | > 100 | 43.5 | –
N[C@@H](Cc1ccc(N(CCCl)CCCl)cc1)C(=O)O [MELPHALAN] | 40.6 | 18.3 | 43.8 | – | > 100 | > 100 | –
N#Cc1cnn2c(Nc3cccc(N(CCCl)CCCl)c3)cc(CN3CCC(N4CCCCC4)CC3)nc12 | 25.1 | 9.07 | 13.2 | – | 9.36 | 22.4 | –
CCN1CCN(Cc2cc(Nc3ccc(N(CCCl)CCCl)cc3)n3ncc(C#N)c3n2)CC1 | 13.8 | 10.7 | 14.8 | 13.5 | 8.4 | 21.7 | –
N#Cc1cnn2c(Nc3cccc(N(CCCl)CCCl)c3)cc(CN3CCCC3)nc12 | 37.5 | 14.4 | 17.5 | – | 15.7 | 35.4 | –
